According to ChEMBL document CHEMBL3352189 (J Med Chem, 2014):
Activity calls are given as the source filed them. The calls are words filed in the database; no cut-off is given here.

What was measured:
Mus musculus = experiment: Toxicity in Venezuelan equine encephalitis virus TC83 infected C3H/HeN mouse assessed as induction of hunched posture at 5 mg/kg/day, ip BID for 4 days; format: organism-based; design: route intraperitoneal; settings: in vivo, 96 h
[1] = molecular target: Adenosine receptor A1 (Homo sapiens) (UniProt P30542); experiment: Displacement of [3H]DPCPX from human adenosine A1 receptor at 10 uM
Chain of Adenosine receptor A1 (Homo sapiens) (P30542 whole entry): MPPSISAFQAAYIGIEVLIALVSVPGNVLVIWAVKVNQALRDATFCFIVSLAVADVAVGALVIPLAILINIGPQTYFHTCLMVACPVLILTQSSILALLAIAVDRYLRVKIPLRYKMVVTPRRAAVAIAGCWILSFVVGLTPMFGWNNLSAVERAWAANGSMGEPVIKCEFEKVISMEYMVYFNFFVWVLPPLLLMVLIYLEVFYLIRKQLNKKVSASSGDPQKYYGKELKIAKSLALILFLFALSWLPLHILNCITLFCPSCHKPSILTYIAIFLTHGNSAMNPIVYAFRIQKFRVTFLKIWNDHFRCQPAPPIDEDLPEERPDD

[2] = molecular target: Alpha-1A adrenergic receptor (Rattus norvegicus) (UniProt P43140); experiment: Displacement of [3H]prazosin from rat adrenergic alpha1A receptor at 10 uM
[3] = molecular target: Alpha-1B adrenergic receptor (Rattus norvegicus) (UniProt P15823); experiment: Displacement of [3H]prazosin from rat adrenergic alpha1B receptor at 10 uM
[4] = molecular target: Beta-2 adrenergic receptor (Homo sapiens) (UniProt P07550); experiment: Displacement of [3H]CGP-12177 from human adrenergic beta2 receptor at 10 uM
Chain of Beta-2 adrenergic receptor (Homo sapiens) (P07550 whole entry, looked up): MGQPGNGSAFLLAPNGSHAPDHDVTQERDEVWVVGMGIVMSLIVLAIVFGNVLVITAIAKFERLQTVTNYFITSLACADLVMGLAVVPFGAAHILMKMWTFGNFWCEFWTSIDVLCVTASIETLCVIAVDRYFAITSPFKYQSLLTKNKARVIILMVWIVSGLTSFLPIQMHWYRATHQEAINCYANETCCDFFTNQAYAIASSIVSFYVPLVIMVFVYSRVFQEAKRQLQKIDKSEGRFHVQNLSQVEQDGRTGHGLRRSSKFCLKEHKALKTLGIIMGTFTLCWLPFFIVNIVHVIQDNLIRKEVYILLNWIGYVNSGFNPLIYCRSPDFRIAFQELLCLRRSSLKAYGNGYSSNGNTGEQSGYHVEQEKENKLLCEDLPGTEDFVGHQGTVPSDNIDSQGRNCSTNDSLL

[5] = molecular target: B1 bradykinin receptor (Homo sapiens) (UniProt P46663); experiment: Displacement of [3H](Des-Arg10)-Kallidin from human bradykinin B1 receptor at 10 uM
Chain of B1 bradykinin receptor (Homo sapiens) (P46663 whole entry): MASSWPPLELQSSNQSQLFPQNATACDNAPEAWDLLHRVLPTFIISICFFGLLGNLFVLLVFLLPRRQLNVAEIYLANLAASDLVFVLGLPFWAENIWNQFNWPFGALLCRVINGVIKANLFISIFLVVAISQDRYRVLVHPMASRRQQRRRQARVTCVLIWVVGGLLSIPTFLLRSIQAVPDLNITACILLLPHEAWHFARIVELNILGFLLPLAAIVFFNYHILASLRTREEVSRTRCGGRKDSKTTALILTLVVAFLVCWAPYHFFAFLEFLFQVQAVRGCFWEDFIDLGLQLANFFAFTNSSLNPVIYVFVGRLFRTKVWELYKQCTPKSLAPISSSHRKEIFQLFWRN

[6] = molecular target: Endothelin receptor type B (Homo sapiens) (UniProt P24530); experiment: Displacement of [125I]endothelin-1 from human ETB receptor at 10 uM
Chain of Endothelin receptor type B (Homo sapiens) (P24530 whole entry): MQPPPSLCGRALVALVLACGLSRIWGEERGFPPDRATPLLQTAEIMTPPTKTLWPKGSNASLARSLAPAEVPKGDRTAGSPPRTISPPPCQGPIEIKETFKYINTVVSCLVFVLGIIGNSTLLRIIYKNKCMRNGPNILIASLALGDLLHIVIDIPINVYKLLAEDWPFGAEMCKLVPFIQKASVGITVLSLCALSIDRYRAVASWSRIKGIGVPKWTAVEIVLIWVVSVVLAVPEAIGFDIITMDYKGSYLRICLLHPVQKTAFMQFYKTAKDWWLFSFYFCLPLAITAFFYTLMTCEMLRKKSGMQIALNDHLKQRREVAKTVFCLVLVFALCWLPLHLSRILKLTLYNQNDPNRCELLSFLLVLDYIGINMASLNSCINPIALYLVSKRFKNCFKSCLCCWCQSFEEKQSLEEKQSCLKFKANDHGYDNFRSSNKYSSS

[7] = molecular target: Estrogen receptor (Homo sapiens) (UniProt P03372); experiment: Displacement of [3H]estradiol from human ERalpha at 10 uM
[8] = molecular target: Gamma-aminobutyric acid type B receptor subunit 1 (Homo sapiens) (UniProt Q9UBS5); experiment: Displacement of [3H]CGP-54626 from human GABA B1A receptor at 10 uM
[9] = molecular target: Glucocorticoid receptor (Homo sapiens) (UniProt P04150); experiment: Displacement of [3H]dexamethasone from human glucocorticoid receptor at 10 uM
Rattus norvegicus = species on record: Rattus norvegicus; experiment: Displacement of [3H]kainic acid from rat kainate receptor at 10 uM
[10] = molecular target: Histamine H1 receptor (Homo sapiens) (UniProt P35367); experiment: Displacement of [3H]pyrilamine from human histamine H1 receptor at 10 uM
Chain of Histamine H1 receptor (Homo sapiens) (P35367 whole entry): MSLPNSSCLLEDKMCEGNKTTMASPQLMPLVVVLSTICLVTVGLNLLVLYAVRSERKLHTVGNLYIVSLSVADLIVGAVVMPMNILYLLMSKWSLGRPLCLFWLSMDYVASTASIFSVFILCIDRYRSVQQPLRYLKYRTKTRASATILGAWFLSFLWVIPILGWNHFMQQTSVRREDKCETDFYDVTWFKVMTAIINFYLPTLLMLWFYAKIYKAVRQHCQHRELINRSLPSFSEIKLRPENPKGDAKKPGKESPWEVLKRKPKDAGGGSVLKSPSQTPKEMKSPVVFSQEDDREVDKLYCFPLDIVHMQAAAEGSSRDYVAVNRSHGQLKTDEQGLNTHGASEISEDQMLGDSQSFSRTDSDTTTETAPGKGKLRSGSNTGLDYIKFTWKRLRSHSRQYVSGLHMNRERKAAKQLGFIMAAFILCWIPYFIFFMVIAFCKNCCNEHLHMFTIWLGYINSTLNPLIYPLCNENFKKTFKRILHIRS

[11] = molecular target: Histamine H2 receptor (Homo sapiens) (UniProt P25021); experiment: Displacement of [125I]aminopotentidine from human histamine H2 receptor at 10 uM
Chain of Histamine H2 receptor (Homo sapiens) (P25021 whole entry): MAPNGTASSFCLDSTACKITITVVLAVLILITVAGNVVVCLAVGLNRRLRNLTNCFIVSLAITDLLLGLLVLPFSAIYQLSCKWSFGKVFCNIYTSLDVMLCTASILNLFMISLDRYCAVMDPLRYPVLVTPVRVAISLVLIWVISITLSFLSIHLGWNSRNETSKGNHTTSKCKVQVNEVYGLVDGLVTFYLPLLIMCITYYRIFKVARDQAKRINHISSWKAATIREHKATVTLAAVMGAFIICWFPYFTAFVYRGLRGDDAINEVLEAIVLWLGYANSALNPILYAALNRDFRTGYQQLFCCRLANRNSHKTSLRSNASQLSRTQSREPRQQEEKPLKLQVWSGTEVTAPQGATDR

[12] = molecular target: Histamine H2 receptor (Homo sapiens) (UniProt P25021); experiment: Displacement of [3H]N-alpha-Methylhistamine from human histamine H3 receptor at 10 uM
[13] = molecular target: Delta-type opioid receptor (Homo sapiens) (UniProt P41143); experiment: Displacement of [3H]naltrindole from human delta1 opiate receptor at 10 uM
[14] = molecular target: Mu-type opioid receptor (Homo sapiens) (UniProt P35372); experiment: Displacement of [3H]diprenorphine from human mu opiate receptor at 10 uM
hERG (KCNH2) = hERG (KCNH2) (Homo sapiens, UniProt Q12809); experiment: Displacement of [3H]astemizole from human ERG channel at 10 uM; settings: probe [3H]astemizole
Chain of hERG (KCNH2) (Q12809 whole entry): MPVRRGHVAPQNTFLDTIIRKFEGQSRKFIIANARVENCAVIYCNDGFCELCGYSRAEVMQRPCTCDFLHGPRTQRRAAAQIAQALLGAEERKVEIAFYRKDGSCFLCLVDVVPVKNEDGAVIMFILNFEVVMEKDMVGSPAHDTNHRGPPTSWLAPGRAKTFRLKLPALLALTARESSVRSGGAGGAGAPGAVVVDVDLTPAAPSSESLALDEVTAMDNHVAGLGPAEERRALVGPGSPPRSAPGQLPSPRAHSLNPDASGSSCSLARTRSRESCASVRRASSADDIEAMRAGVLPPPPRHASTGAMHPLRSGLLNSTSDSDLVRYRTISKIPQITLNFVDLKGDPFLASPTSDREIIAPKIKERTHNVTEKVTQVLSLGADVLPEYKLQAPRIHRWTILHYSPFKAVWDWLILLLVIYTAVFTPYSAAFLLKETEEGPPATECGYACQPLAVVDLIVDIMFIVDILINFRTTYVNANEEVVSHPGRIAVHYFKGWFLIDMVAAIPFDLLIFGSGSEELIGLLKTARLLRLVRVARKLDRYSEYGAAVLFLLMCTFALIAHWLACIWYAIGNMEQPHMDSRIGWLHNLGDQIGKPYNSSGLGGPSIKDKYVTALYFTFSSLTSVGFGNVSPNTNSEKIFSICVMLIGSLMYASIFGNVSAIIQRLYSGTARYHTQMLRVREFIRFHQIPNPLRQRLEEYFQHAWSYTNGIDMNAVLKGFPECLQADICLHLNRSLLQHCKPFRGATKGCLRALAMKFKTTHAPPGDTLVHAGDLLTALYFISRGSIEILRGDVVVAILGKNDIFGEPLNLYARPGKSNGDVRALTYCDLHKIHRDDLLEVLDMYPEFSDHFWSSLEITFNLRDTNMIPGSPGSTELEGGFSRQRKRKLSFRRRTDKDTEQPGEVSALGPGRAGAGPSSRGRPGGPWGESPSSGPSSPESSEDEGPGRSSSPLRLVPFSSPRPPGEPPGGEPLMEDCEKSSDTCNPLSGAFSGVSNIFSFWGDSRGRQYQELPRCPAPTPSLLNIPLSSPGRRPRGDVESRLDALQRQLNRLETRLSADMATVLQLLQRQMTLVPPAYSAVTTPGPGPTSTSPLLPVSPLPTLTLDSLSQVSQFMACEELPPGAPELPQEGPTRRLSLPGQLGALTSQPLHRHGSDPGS

[15] = molecular target: Prostaglandin E2 receptor EP4 subtype (Homo sapiens) (UniProt P35408); experiment: Displacement of [3H]prostaglandin E2 from human EP4 […] at 10 uM
Oryctolagus cuniculus = species on record: Oryctolagus cuniculus; experiment: Displacement of [3H]alpha,beta-methylene-ATP from rabbit P2X channel at 10 uM
[16] = molecular target: Substance-P receptor (Homo sapiens) (UniProt P25103); experiment: Displacement of [3H]substance P from human NK1 receptor 2 at 10 uM
[17] = molecular target: Sodium-dependent noradrenaline transporter (Homo sapiens) (UniProt P23975); experiment: Displacement of [125I]RTI-55 from human NET at 10 uM
[18] = molecular target: Sodium-dependent serotonin transporter (Homo sapiens) (UniProt P31645); experiment: Displacement of [3H]paroxetine from human SERT at 10 uM
Chain of Sodium-dependent serotonin transporter (Homo sapiens) (P31645 whole entry, looked up): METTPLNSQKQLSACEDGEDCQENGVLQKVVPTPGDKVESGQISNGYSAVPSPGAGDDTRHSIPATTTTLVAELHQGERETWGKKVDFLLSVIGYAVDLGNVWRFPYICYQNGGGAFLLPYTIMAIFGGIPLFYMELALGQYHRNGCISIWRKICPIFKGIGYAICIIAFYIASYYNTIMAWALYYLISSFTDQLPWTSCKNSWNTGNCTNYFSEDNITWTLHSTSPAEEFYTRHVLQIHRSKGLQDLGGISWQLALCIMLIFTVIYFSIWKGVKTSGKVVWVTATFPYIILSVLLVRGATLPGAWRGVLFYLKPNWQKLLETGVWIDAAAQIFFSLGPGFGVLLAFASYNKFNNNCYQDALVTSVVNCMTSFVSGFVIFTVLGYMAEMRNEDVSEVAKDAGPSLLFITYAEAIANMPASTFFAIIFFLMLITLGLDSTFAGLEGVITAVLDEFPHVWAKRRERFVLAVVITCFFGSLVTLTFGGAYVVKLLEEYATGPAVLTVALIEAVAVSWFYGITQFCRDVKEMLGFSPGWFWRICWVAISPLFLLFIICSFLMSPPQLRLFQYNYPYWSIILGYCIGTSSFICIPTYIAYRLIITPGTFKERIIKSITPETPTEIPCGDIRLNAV

[19] = Plasma concentration in C57BL/6 mouse at 1 mg/kg, ip administered as single dose measured after 20 mins by LC/MS analysis based RACE assay; format: ADME, organism-based; design: dose 1 mg/kg, route intraperitoneal
Procedure, shortened: (§1)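 Single intraperitoneal dose of 1, 5 or 10 mg/kg given to C57BL/6 mice, 3 mice per dose and time point, with a vehicle-control cohort. Plasma was sampled at 20 and 120 min post-dose and drug level measured by LC/MS. Each time point averaged two injections (<20% difference); values are means ± standard deviation in μM.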

[20] = tested on: Venezuelan equine encephalitis virus; experiment: Antiviral activity against Venezuelan equine encephalitis virus TC83 infected in Vero 76 cells assessed as reduction in virus-induced cytopathic effect after 2 days by Celltiter-Glo reagent based assay; format: functional, organism-based; settings: TC83, Vero 76, 48 h
[21] = Cytotoxicity against african green monkey Vero 76 cells after 3 days by Celltiter-Glo reagent based assay; format: cell-based; settings: chlorocebus sabaeus, vero 76, 72 h
Procedure, shortened: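 Vero 76 cells were seeded overnight at 12 000/well and given an 8-point 2-fold compound series (20 mM DMSO stock) in EMEM/10% FBS with no virus. Viability was read by CellTiter-Glo after 3 days relative to untreated cells. Run in duplicate; CC50 from a four-parameter logistic or sigmoidal fit.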

[22] = tested on: Venezuelan equine encephalitis virus; experiment: Antiviral activity against Venezuelan equine encephalitis virus TrD infected in Vero 76 cells assessed as reduction in viral titer at 5 uM by crystal violet staining based microplaque assay relative to untreated control; format: functional, organism-based
[23] = tested on: Venezuelan equine encephalitis virus; experiment: Antiviral activity against Venezuelan equine encephalitis virus TC83 infected in Vero 76 cells assessed as reduction in viral titer by crystal violet staining based microplaque assay relative to untreated control; format: functional, organism-based; settings: TC83, Vero 76
[24] = Stability in pH 7.4 PBS buffer assessed as parent compound remaining; format: physicochemical
Procedure, shortened: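 Aqueous stability measured after 48 h incubation, in PBS pH 7.4 or in 1:1 PBS/acetonitrile; reported as % parent remaining.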

Plasma = experiment: Protein binding in mouse plasma at 1 uM; format: ADME, cell-free
[25] = Hepatotoxicity in human Fa2N-4 cells; format: toxicity, cell-based; settings: read-out: LD50 (the source's name)
Cytochrome P450 1A2 = Cytochrome P450 1A2 (Homo sapiens, UniProt P05177); experiment: Inhibition of human CYP1A2 at 10 uM; format: ADME
Procedure, shortened: (§2)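 Human CYP inhibition run with reference inhibitors as controls: α-naphthoflavone for CYP1A2 and ketoconazole for CYP3A4.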

CYP3A4 = CYP3A4 (Homo sapiens, UniProt P08684); experiment: Inhibition of human CYP3A4 at 10 uM; format: ADME; procedure, shortened: as §2
Chain of CYP3A4 (P08684 whole entry): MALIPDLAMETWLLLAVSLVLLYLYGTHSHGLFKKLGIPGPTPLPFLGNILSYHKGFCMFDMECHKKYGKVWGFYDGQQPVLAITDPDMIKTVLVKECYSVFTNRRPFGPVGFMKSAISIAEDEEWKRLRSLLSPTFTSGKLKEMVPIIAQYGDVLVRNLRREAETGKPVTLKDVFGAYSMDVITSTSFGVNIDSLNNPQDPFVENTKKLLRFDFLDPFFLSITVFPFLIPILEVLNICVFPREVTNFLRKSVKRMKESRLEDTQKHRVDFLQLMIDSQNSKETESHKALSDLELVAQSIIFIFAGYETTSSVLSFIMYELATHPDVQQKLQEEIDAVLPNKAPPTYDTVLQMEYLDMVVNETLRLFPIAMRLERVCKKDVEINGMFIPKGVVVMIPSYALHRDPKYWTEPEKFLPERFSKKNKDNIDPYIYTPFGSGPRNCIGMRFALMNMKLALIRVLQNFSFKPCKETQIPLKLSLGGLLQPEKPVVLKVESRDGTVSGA

[26] = Plasma concentration in C57BL/6 mouse at 1 mg/kg, ip administered as single dose measured after 120 mins by LC/MS analysis based RACE assay; format: ADME, organism-based; design: dose 1 mg/kg, route intraperitoneal; procedure, shortened: as §1
[27] = Plasma concentration in C57BL/6 mouse at 10 mg/kg, ip administered as single dose measured after 20 mins by LC/MS analysis based RACE assay; format: ADME, organism-based; design: dose 10 mg/kg, route intraperitoneal; procedure, shortened: as §1
[28] = Plasma concentration in C57BL/6 mouse at 10 mg/kg, ip administered as single dose measured after 120 mins by LC/MS analysis based RACE assay; format: ADME, organism-based; design: dose 10 mg/kg, route intraperitoneal; procedure, shortened: as §1

## CN1CCN(C)/C(=N/c2ccc([N+](=O)[O-])cc2C(=O)Nc2ccccc2)C1
Mus musculus
  Activity: Non-toxic
[1]
  inhibition: 20.4%
[2]
  inhibition: 4.41%
[3]
  inhibition: -1.17%
[4]
  inhibition: 6.39%
[5]
  inhibition: 9.23%
[6]
  inhibition: 8.32%
[7]
  inhibition: 10%
[8]
  inhibition: 35.9%
[9]
  inhibition: 10.2%
Rattus norvegicus
  inhibition: 22.3%
[10]
  inhibition: 12.3%
[11]
  inhibition: 20.4%
[12]
  inhibition: 15.8%
[13]
  inhibition: -2.18%
[14]
  inhibition: 25.4%
hERG (KCNH2)
  inhibition at 10 µM: 30%
[15]
  inhibition: 4.82%
Oryctolagus cuniculus
  inhibition: 14.2%
[16]
  inhibition: 8.19%
[17]
  inhibition: 91.1%
[18]
  inhibition: -5.97%
[19]
  concentration at 20 min: 200 nM
[20]
  EC50: 30 nM
[21]
  CC50: > 50000 nM
[22]
  inhibition: Active
[23]
  EC50: 170 nM
[24]
  Stability: 82.9%
Plasma
  PPB: 85%
[25]
  CC50: > 250000 nM
Cytochrome P450 1A2
  inhibition (INH): 1.5%
CYP3A4
  inhibition at 10 µM: 18%
[26]
  concentration at 2 h: 23 nM
[27]
  concentration at 20 min: 2680 nM
[28]
  concentration at 2 h: 490 nM
